# Test results as given in ChEMBL document CHEMBL5113395, “Azetidin-2-one-based small molecules as dual hHDAC6/HDAC8 inhibitors: Investigation of their mechanism of action and impact of dual inhibition profile on cell viability” (Eur J Med Chem, 2022).
# Assays:
# [1] = Metabolic stability in human liver microsome assessed as half life at 5 uM in presence of NADPH incubated up to 60 mins by HPLC analysis; assay type: ADME; details: liver microsomes
# Method in brief: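 Compound in MeCN was incubated at 5 µM and 37 °C in 100 mM phosphate buffer pH 7.4 with 0.5 mg/mL human or mouse liver microsomal protein. Reactions were started with an NADPH-regenerating system (2 mM NADPH, glucose-6-phosphate, G6PDH, MgCl2) and stopped with MeCN over 0–60 min. Remaining compound was measured by HPLC-UV at 254 nm, in triplicate, with first-order decay fitting.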
# [2] = Chemical stability of compound in PBS at pH 7.4 incubated for 24 hrs at 40 degreeC by HPLC/UV/DAD analysis; assay type: physicochemical; details: read-out: Stability
# [3] = Solubility of compound in PBS at pH 7.4 measured after 24 hrs by HPLC/UV/DAD analysis; assay type: physicochemical
# Method in brief: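 10 mM DMSO stock diluted to 250 μM (2.5% DMSO) in 50 mM aqueous PBS pH 7.4. Standard prepared in MeCN/water 60:40. Sealed and shaken 24 h at 25 °C, PTFE-filtered and diluted 1:2 in buffer. Quantified by HPLC/UV/DAD at 254 nm against the 250 μM standard. Triplicate, averaged.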
# [4] = Chemical stability of compound in PBS at pH 7.4 incubated for 24 hrs under UV 254 nm stress condition by HPLC/UV/DAD analysis; assay type: physicochemical; details: read-out: Stability
# [5] = Toxicity in zebrafish AB embryos assessed as changes in dead and live embryos at 25 to 75 uM measured after 24 hrs; details: Danio rerio, in vivo
# [6] = Metabolic stability in rat liver microsome assessed as intrinsic clearance at 5 uM measured per mg protein in presence of NADPH incubated up to 60 mins by HPLC analysis; assay type: ADME; details: microsomes, 1 h
# Method in brief: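 Compound (in MeCN) at 5 μM incubated at 37 °C in 100 mM phosphate buffer pH 7.4 with 0.5 mg/mL liver microsomal protein (rat, mouse or human). CYP reactions started with NADPH-generating system (2 mM NADPH, glucose-6-phosphate, G6P dehydrogenase, MgCl2). Stopped with MeCN at intervals over 0–60 min. Remaining parent quantified by HPLC-UV at 254 nm. Ln % recovery vs time fitted to first-order decay. Triplicate incubations.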
# [7] = Chemical stability of compound in PBS at pH 7.4 measured after 24 hrs by HPLC/UV/DAD analysis; assay type: physicochemical; details: read-out: Stability
# Method in brief: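 DMSO stock (10 mM) was diluted to 250 µM (2.5% DMSO) in 50 mM PBS, pH 7.4, and kept 24 h at 25 °C with shaking. Peak area at 24 h versus T0 was measured by HPLC/UV/DAD at 254 nm, in triplicate. Stress tests used a methanol solution heated at 40 °C for 24 h, or 24 h under UV 254 nm.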
# [8] = Octanol-water partition coefficient, log P of the compound by HPLC analysis; assay type: physicochemical
# Method in brief: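 Stock of 0.005 M in MeOH, diluted serially in MeOH to build a calibration curve. Compound partitioned between water and n-octanol. LogP taken from the n-octanol/water phase ratio against the calibration curve, quantified by the RP-18 HPLC method at 254 nm.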
# [9] = Cardiotoxicity in Langendorff-perfused Wistar rat heart assessed as effect on QTc interval time at 10 uM by ECG analysis (reference value: 66.4+/-1.3 milliseconds); assay type: toxicity, tissue-based
# [10] = Cardiotoxicity in Langendorff-perfused Wistar rat heart assessed as effect on HR at 10 uM by ECG analysis (reference value: 252.3 +/-10.1 bpm); assay type: toxicity, tissue-based
# [11] = Cardiotoxicity in Langendorff-perfused Wistar rat heart assessed as effect on PQ interval time at 0.01 uM by ECG analysis (reference value: 45.4+/-3.9 milliseconds); assay type: toxicity, tissue-based
# [12] = Cardiotoxicity in Langendorff-perfused Wistar rat heart assessed as effect on QTc interval time at 0.01 uM by ECG analysis (reference value: 66.4+/-1.3 milliseconds); assay type: toxicity, tissue-based
# [13] = Cardiotoxicity in Langendorff-perfused Wistar rat heart assessed as effect on QT interval time at 0.01 uM by ECG analysis (reference value: 66.1+/-1.1 milliseconds); assay type: toxicity, tissue-based
# B cell = assay: Cytotoxicity against patient derived human B cells; assay type: toxicity, cell-based
# [14] = Cardiotoxicity in Langendorff-perfused Wistar rat heart assessed as effect on QRS interval time at 0.01 uM by ECG analysis (reference value: 13.3+/-0.6 milliseconds); assay type: toxicity, tissue-based
# [15] = Cardiotoxicity in Langendorff-perfused Wistar rat heart assessed as effect on QTc interval time at 0.1 uM by ECG analysis (reference value: 66.4+/-1.3 milliseconds); assay type: toxicity, tissue-based
# [16] = Cardiotoxicity in Langendorff-perfused Wistar rat heart assessed as effect on RR time at 1 uM by ECG analysis (reference value: 239.5+/-9.2 milliseconds); assay type: toxicity, tissue-based
# [17] = Cardiotoxicity in Langendorff-perfused Wistar rat heart assessed as effect on QRS interval time at 1 uM by ECG analysis (reference value: 13.3+/-0.6 milliseconds); assay type: toxicity, tissue-based
# [18] = Cardiotoxicity in Langendorff-perfused Wistar rat heart assessed as effect on RR time at 0.01 uM by ECG analysis (reference value: 239.5+/-9.2 milliseconds); assay type: toxicity, tissue-based
# [19] = Cardiotoxicity in Langendorff-perfused Wistar rat heart assessed as effect on QRS interval time at 10 uM by ECG analysis (reference value: 13.3+/-0.6 milliseconds); assay type: toxicity, tissue-based
# [20] = Cardiotoxicity in Langendorff-perfused Wistar rat heart assessed as effect on PQ interval time at 0.1 uM by ECG analysis (reference value: 45.4+/-3.9 milliseconds); assay type: toxicity, tissue-based
# [21] = Cardiotoxicity in Langendorff-perfused Wistar rat heart assessed as effect on RR time at 10 uM by ECG analysis (reference value: 239.5+/-9.2 milliseconds); assay type: toxicity, tissue-based
# [22] = Cardiotoxicity in Langendorff-perfused Wistar rat heart assessed as effect on PQ interval time at 10 uM by ECG analysis (reference value: 45.4+/-3.9 milliseconds); assay type: toxicity, tissue-based
# [23] = Cardiotoxicity in Langendorff-perfused Wistar rat heart assessed as effect on QT interval time at 10 uM by ECG analysis (reference value: 66.1+/-1.1 milliseconds); assay type: toxicity, tissue-based
# [24] = Cardiotoxicity in Langendorff-perfused Wistar rat heart assessed as effect on HR at 0.01 uM by ECG analysis (reference value: 252.3 +/-10.1 bpm); assay type: toxicity, tissue-based
# [25] = Cardiotoxicity in Langendorff-perfused Wistar rat heart assessed as effect on QTc interval time at 1 uM by ECG analysis (reference value: 66.4+/-1.3 milliseconds); assay type: toxicity, tissue-based
# [26] = Cardiotoxicity in Langendorff-perfused Wistar rat heart assessed as effect on RR time at 0.1 uM by ECG analysis (reference value: 239.5+/-9.2 milliseconds); assay type: toxicity, tissue-based
# [27] = Cardiotoxicity in Langendorff-perfused Wistar rat heart assessed as effect on QT interval time at 0.1 uM by ECG analysis (reference value: 66.1+/-1.1 milliseconds); assay type: toxicity, tissue-based
structure (smiles),measurement,setting,value
O=C(NO)c1ccc(CNC(=O)N2CCC(N3C(=O)[C@H](c4ccccc4)[C@H]3c3ccccc3)CC2)cc1 (racemic),half-life at 5 µM,[1],54 min
same,remaining at 24 h,[2],100%
same,solubility at 24 h,[3],70 µM
same,remaining at 24 h,[4],100%
same,Activity,[5],Non-Toxic
same,CLH,[6],8.43 µL/min
same,remaining at 24 h,[7],73%
same,logP,[8],2.75
O=C(NO)c1ccc(CNC(=O)N2CCC(N3CC(c4ccccc4)(c4ccccc4)C3=O)CC2)cc1,Time,[9],68.6 ms
same,Activity,[10],248.4 bpm
same,half-life at 5 µM,[1],19 min
same,remaining at 24 h,[2],94%
same,solubility at 24 h,[3],10 µM
same,Time,[11],44.4 ms
same,Time,[12],66.9 ms
same,remaining at 24 h,[4],100%
same,Time,[13],66.7 ms
same,Activity,B cell,Non-Toxic
same,Activity,[5],Non-Toxic
same,Time,[14],12.8 ms
same,Time,[15],68.2 ms
same,Time,[16],237.2 ms
same,Time,[17],13.9 ms
same,Time,[18],239.8 ms
same,CLH,[6],7.39 µL/min
same,Time,[19],13.9 ms
same,remaining at 24 h,[7],75%
same,Time,[20],44.9 ms
same,Time,[21],241.5 ms
same,logP,[8],2.78
same,Time,[22],47.5 ms
same,Time,[23],68.5 ms
same,Activity,[24],251.2 bpm
same,Time,[25],68.9 ms
same,Time,[26],233.1 ms
same,Time,[27],66.1 ms
